Data taken from ChEMBL document CHEMBL3259682, “Synthesis, β-haematin inhibition, and in vitro antimalarial testing of isocryptolepine analogues: SAR study of indolo[3,2-c]quinolines with various substituents at C2, C6, and N11” (Bioorg Med Chem, 2014).

Key:
[1] = Selectivity index, ratio of IC50 for rat L6 cells to IC50 for chloroquine/pyrimethamine-resistant Plasmodium falciparum K1; assay type: toxicity, cell-based; details: read-out: Ratio IC50
L6 = assay: Cytotoxicity against rat L6 cells after 70 hrs by Alamar Blue assay; assay type: functional, cell-based; details: L6, 70 h
How it was run: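 Rat skeletal myoblast L6 cells, 4000 per well, in RPMI 1640 with 1% L-glutamine and 10% fetal bovine serum. Eleven 3-fold serial drug dilutions were tested. Alamar Blue was added for a final 2 h. Fluorescence was read at excitation 536 nm and emission 588 nm. IC₅₀ is the mean of two independent assays.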

[2] = Selectivity index, ratio of IC50 for rat L6 cells to IC50 for erythrocytic stage of chloroquine-sensitive Plasmodium falciparum NF54; assay type: toxicity, cell-based; details: read-out: Ratio IC50
How it was run: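 Selectivity index is the L6 cytotoxicity IC₅₀ divided by the NF54 antiplasmodial IC₅₀. Each IC₅₀ is the mean of two independent assays.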

Plasmodium falciparum [3] = assay: Antimalarial activity against erythrocytic stage of chloroquine-sensitive Plasmodium falciparum NF54 after 48 hrs by [3H]-hypoxanthine incorporation assay; assay type: functional, organism-based
How it was run: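 ³H-hypoxanthine incorporation against P. falciparum NF54. DMSO stocks at 10 mg/mL were added to cultures in hypoxanthine-free RPMI 1640 with HEPES, NaHCO₃, neomycin and Albumax, using human A⁺ red cells at 2.5% haematocrit and 0.3% parasitaemia. Eleven 3-fold serial dilutions were tested. Incubation was under 4% CO₂/3% O₂/93% N₂. ³H-hypoxanthine was added after 48 h, followed by a further 24 h. Cells were harvested onto glass-fibre filters. IC₅₀ is the mean of two independent assays.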

[4] = Binding affinity to haematin assessed as inhibition of beta-haematin formation after 5 to 6 hrs by pyridine-ferrichrome-based method
How it was run: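 Detergent (NP-40) mediated β-haematin formation assay, run manually. Compounds came from 20, 2 and 0.4 mM DMSO stocks, tested at 0–1000 µM final. Haematin was 100 µM final in 0.5 M acetate buffer, pH 4.8. Incubation was 5–6 h at 37 °C. Read-out used the pyridine-ferrichrome method with UV–vis absorbance. IC₅₀ came from sigmoidal dose–response fits.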

[5] = Resistance index, ratio of IC50 for chloroquine/pyrimethamine-resistant Plasmodium falciparum K1 to IC50 for erythrocytic stage of chloroquine-sensitive Plasmodium falciparum NF54; assay type: functional
How it was run: (§1)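 Chloroquine/pyrimethamine-resistant K1 and drug-susceptible NF54 P. falciparum were grown in hypoxanthine-free RPMI 1640 with HEPES, NaHCO₃, neomycin and Albumax, in human A⁺ erythrocytes at 2.5% haematocrit and 0.3% parasitaemia. DMSO stocks were 10 mg/mL, tested in eleven 3-fold dilutions under 4% CO₂/3% O₂/93% N₂. ³H-hypoxanthine was added at 48 h, then 24 h more before filter harvest. IC₅₀ is the mean of two assays; RI = K1/NF54 IC₅₀.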

Plasmodium falciparum [6] = assay: Antimalarial activity against erythrocytic stage of chloroquine/pyrimethamine-resistant Plasmodium falciparum K1 after 48 hrs by [3H]-hypoxanthine incorporation assay; assay type: functional, organism-based; how it was run: as §1

| Compound | selectivity ratio [1] | IC50 (L6) [µM] | selectivity ratio [2] | IC50 (Plasmodium falciparum [3]) [µM] | IC50 [4] [µM] | Ratio IC50 [5] | IC50 (Plasmodium falciparum [6]) [µM] |
| --- | --- | --- | --- | --- | --- | --- | --- |
| Cn1cc2c3ccccc3nc-2c2ccccc21 [ISOCRYPTOLEPINE] | 1.5 |  |  |  |  |  |  |
| Cn1c2ccccc2c2c(NCC(C)(C)CN)nc3ccc(Br)cc3c21 |  | 0.576 | 9.9 | 0.0583 | 41.2 |  |  |
| CC(C)(CN)CNc1nc2ccc(Cl)cc2c2[nH]c3ccccc3c12 | 36.1 | 1.84 | 72.1 | 0.0255 | 20.7 | 2 | 0.051 |
| c1ccc2c(c1)nc(NCC1CCCO1)c1c3ccccc3[nH]c21 (stereo not drawn) |  | 2.05 | 18.1 | 0.113 | 148 |  |  |
| c1ccc(CNc2nc3ccccc3c3[nH]c4ccccc4c23)cc1 |  | 2.93 | 158 | 0.0186 | 30.6 |  |  |
| COc1ccc(Nc2nc3ccccc3c3[nH]c4ccccc4c23)c(OC)c1 |  | 15.2 | 48 | 0.317 | 44.1 |  |  |
| Clc1nc2ccccc2c2[nH]c3ccccc3c12 |  | 193 | 18.9 | 10.2 | > 1000 |  |  |
| NCCCNc1nc2ccccc2c2[nH]c3ccccc3c12 | 7.6 | 0.627 | 45.8 | 0.0137 | 116 | 6 | 0.0827 |
| Cn1c2ccccc2c2c(NCCCNC(=O)Nc3ccccc3)nc3ccccc3c21 |  | 0.108 | 14.8 | 0.0073 | 22.7 |  |  |
| O=S(=O)(NCCCNc1nc2ccccc2c2[nH]c3ccccc3c12)c1ccccc1 | 8.7 | 0.811 | 11.3 | 0.072 | 24.2 | 1.3 | 0.0929 |
| O=C(NCCCNc1nc2ccc([N+](=O)[O-])cc2c2[nH]c3ccccc3c12)Nc1ccccc1 |  | 4.64 | 192 | 0.0242 | 15.2 |  |  |
| OCCNc1nc2ccccc2c2[nH]c3ccccc3c12 |  | 0.891 | 6.3 | 0.141 | 200 |  |  |
| O=C(NCCCNc1nc2ccccc2c2[nH]c3ccccc3c12)Nc1ccccc1 | 21.5 | 1.15 | 480 | 0.0024 | 23.9 | 22.4 | 0.0537 |
| O=C(NCCCNc1nc2ccccc2c2[nH]c3ccccc3c12)c1cccs1 | 41.2 | 3.5 | 48.3 | 0.0724 | 24.1 | 1.2 | 0.0849 |
| CS(=O)(=O)NCCCNc1nc2ccccc2c2[nH]c3ccccc3c12 |  | 1.06 | 19.6 | 0.0543 | 118 |  |  |
| c1ccc2c(c1)nc(N1CCCNCC1)c1c3ccccc3[nH]c21 |  | 4.11 | 65 | 0.0632 | 171 |  |  |
| NCCCNc1nc2ccc(Cl)cc2c2[nH]c3ccccc3c12 | 16.6 | 1.12 | 181 | 0.0062 | 12.4 | 10.9 | 0.0677 |
| Cn1c2ccccc2c2c(NCCCN)nc3ccc(Br)cc3c21 |  | 0.825 | 26.3 | 0.0313 | 26.6 |  |  |
| O=C(NCCCCCCNc1nc2ccccc2c2[nH]c3ccccc3c12)Nc1ccccc1 | 35.3 | 0.862 | 39 | 0.0221 | 16.2 | 1.1 | 0.0244 |
| CCN(CC)Cc1cc(Nc2ccnc3cc(Cl)ccc23)ccc1O |  |  |  |  | 11 |  |  |
| Cn1c2ccccc2c2c(NCC(C)(C)CN)nc3ccccc3c21 |  | 0.259 | 0.9 | 0.274 | 1000 |  |  |
| Cn1c2ccccc2c2c(NCCCN)nc3ccccc3c21 | 3.3 | 0.279 | 3.9 | 0.0723 | 24.2 | 1.2 | 0.0854 |
| NCCCCCNc1nc2ccccc2c2[nH]c3ccccc3c12 | 32.5 | 0.817 | 64.8 | 0.0126 | 81 | 2 | 0.0251 |
